A word on the pIC50: it is −log10 of the IC50, conventionally taken in molar units. For orientation: IC50 means the midpoint of a concentration-inhibition curve. The term bioavailability denotes the share of a dose that reaches the circulation, judged against a reference dose that is usually intravenous. A word on the pKi: it is −log10 of the Ki, conventionally taken in molar units.

pIC50, pKi: −log10 of the molar value. Activity calls are given as the source filed them. No cut-off for these calls is given here.

Data set [1] can be described thus: Cell cycle arrest in human STO cells assessed as mitotic cells at antiproliferative IC50 after 72 hrs by fluorescence microscopic analysis relative to control. In kind it is functional.
Data set [2] is described as follows: Cytotoxicity against human MP8 cells assessed as growth inhibition after 72 hrs by MTS assay. In kind it is functional, cell-based. The conditions noted are these: MP8, 72 h. Summed up: (§1)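 Log-phase cells seeded at 4500 cells/50 µL and grown 24 h, then exposed 72 h to 0.01-100 µM compound; vehicle controls 0.01% DMSO. MTS read-out at 490 nm, expressed as % of DMSO-treated cells. Eight replicates per condition, at least three independent repeats; IC50 read graphically from dose-response curves.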

Data set [3] in a line: Cytotoxicity against human DU145 cells assessed as growth inhibition after 72 hrs by MTS assay. In kind it is functional, cell-based. As to conditions: DU-145, 72 h. In a few lines:
as §1

Data set [4] is described as follows: Antitumor activity against human STO cells xenografted in nude mouse assessed as tumor growth inhibition at 5 mg/kg, ip administered once per seven days for 4 weeks starting from day 10 post cell inoculum. Format: functional. As to conditions: read-out: TGI. In a few lines: (§2)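 Female nude mice, 6-8 weeks old; 10^7 exponentially growing STO cells injected s.c. into right flank; eight mice per group. Compound in 10% DMSO/90% saline, 5 mg/kg i.p. q7dx4 from day 10 after inoculum. Tumor diameters measured weekly by caliper, TV = d2×D/2; TVI% = 100 − (mean TV treated/mean TV control × 100). Toxicity scored as body weight loss and lethality.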

A short description of data set [5]: Cytotoxicity against human MDA-MB-231 cells assessed as growth inhibition after 72 hrs by MTS assay. In kind it is functional, cell-based. As to conditions: MDA-MB-231, 72 h. Summed up: as §1
(Tetrazolium dyes change colour on reduction, which living cells bring about.)

A short description of data set [6]: Cytotoxicity against human STO cells assessed as growth inhibition after 72 hrs by MTS assay. Format: functional, cell-based. Summed up:
as §1

A short description of data set [7]: Cytotoxicity against human MCF10A cells assessed as growth inhibition after 72 hrs by MTS assay. Format: toxicity, cell-based, MCF-10A. Summed up: as §1
A short description of data set [8]: Cytotoxicity against human JR8 cells assessed as growth inhibition after 72 hrs by MTS assay. Format: functional, cell-based. As to conditions: JR8, 72 h. Summed up: as §1
Data set [9] is described as follows: Cytotoxicity against human WI38 cells assessed as growth inhibition after 72 hrs by MTS assay. Format: toxicity, cell-based, WI-38. Summed up:
as §1

Another data set deals with Mus musculus. In words: Toxicity in nude mouse xenografted with human STO cells assessed as body weight loss at 5 mg/kg, ip administered once per seven days for 4 weeks starting from day 10 post cell inoculum. In kind it is organism-based. As to conditions: in vivo, 672 h. In a few lines:
as §2

The test system of data set [10] is MP8. In words: Inhibition of alpha-tubulin polymerization in human MP8 cells assessed as increase in ratio of soluble to polymerized tubulin fraction at antiproliferative IC50 after 24 hrs by western blot analysis. Format: cell-based. (In western blotting, separated proteins are transferred to a membrane and probed.)
Data set [11] is described as follows: Cytotoxicity against human PC3 cells assessed as growth inhibition after 72 hrs by MTS assay. Format: functional, cell-based. The conditions noted are these: PC-3, 72 h. Summed up: as §1
The subject of data set [12] is STO. In words: Cell cycle arrest in human STO cells assessed as reduction G1 phase at antiproliferative IC80 after 48 to 72 hrs by propidium iodide staining based flow cytometry. In kind it is functional. In a few lines: (§3)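 STO or MP8 cells exposed 48 and 72 h to compound at IC50 or IC80 (72-h MTS values), controls 1% DMSO. Adherent plus floating cells fixed in 70% ethanol, stained 30 min at 4°C with propidium iodide 50 µg/mL, RNase, 0.05% NP-40 in PBS. ≥30000 events per flow cytometry sample; Modfit model for G1/S/G2/M percentages; mean of three independent experiments.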
On the technique in general: Flow cytometry measures light scatter and fluorescence of single cells or particles in a stream.

The subject of data set [13] is MP8. In words: Cell cycle arrest in human MP8 cells assessed as reduction G1 phase at antiproliferative IC80 after 48 to 72 hrs by propidium iodide staining based flow cytometry. Format: functional. In a few lines: as §3
For data set [14], the system named is STO. In words: Cell cycle arrest in human STO cells assessed as reduction G1 phase at antiproliferative IC50 after 48 to 72 hrs by propidium iodide staining based flow cytometry. In kind it is functional. Summed up:
as §3

Data set [15] deals with MP8. In words: Cell cycle arrest in human MP8 cells assessed as reduction G1 phase at antiproliferative IC50 after 48 to 72 hrs by propidium iodide staining based flow cytometry. In kind it is functional. In a few lines:
as §3

Data set [16] in a line: Cytotoxicity against human MCF7 cells assessed as growth inhibition after 72 hrs by MTS assay. In kind it is functional, cell-based. The conditions noted are these: MCF7, 72 h. Summed up:
as §1

Data set [17] deals with STO. In words: Inhibition of alpha-tubulin polymerization in human STO cells assessed as increase in ratio of soluble to polymerized tubulin fraction at antiproliferative IC50 after 24 hrs by western blot analysis. In kind it is cell-based.
A short description of data set [18]: Cell cycle arrest in human MP8 cells assessed as mitotic cells at antiproliferative IC50 after 72 hrs by fluorescence microscopic analysis relative to control. In kind it is functional.
Data set [19] in a line: Cytotoxicity against human M14 cells assessed as growth inhibition after 72 hrs by MTS assay. In kind it is functional, cell-based. As to conditions: M14, 72 h. In a few lines: as §1
Data set [20] concerns MP8. In words: Cell cycle arrest in human MP8 cells assessed as accumulation at G2/M phase at antiproliferative IC50 after 48 to 72 hrs by propidium iodide staining based flow cytometry. In kind it is functional. Summed up: as §3
Data set [21] has as its system STO. In words: Inhibition of alpha-tubulin polymerization in human STO cells assessed as increase in ratio of soluble to polymerized tubulin fraction at 2 nM after 24 hrs by western blot analysis. In kind it is cell-based.
For data set [22], the system named is MP8. In words: Inhibition of alpha-tubulin polymerization in human MP8 cells assessed as increase in ratio of soluble to polymerized tubulin fraction at 13 nM after 24 hrs by western blot analysis. In kind it is cell-based.
Data set [23] relates to STO. In words: Cell cycle arrest in human STO cells assessed as accumulation at G2/M phase at antiproliferative IC50 after 48 to 72 hrs by propidium iodide staining based flow cytometry. In kind it is functional. In a few lines:
as §3

Data set [24] can be described thus: Oral bioavailability in rat. As to conditions: in vivo. In kind it is ADME, organism-based.
Data set [25] can be described thus: Displacement of [3H]colchicine from tubulin (unknown origin). Also on record: species or system Homo sapiens.
A short description of data set [26]: Antitumor activity against mouse M5076 cells implanted in mouse assessed as delay in time to develop 1 g tumor volume at 100 mg/kg/day. In kind it is functional.
Data set [27] is described as follows: Oral bioavailability in mouse. Format: ADME, organism-based. The conditions noted are these: in vivo.
Data set [28] in a line: Antitumor activity against mouse M5076 cells implanted in mouse assessed as increase in mouse life span at 100 mg/kg/day relative to control. In kind it is functional.
A short description of data set [29]: Toxicity in mouse implanted with mouse M5076 cells. Format: organism-based.
A short description of data set [30]: Oral bioavailability in monkey. As to conditions: rhesus monkey, in vivo. In kind it is ADME, organism-based, Macaca mulatta.
Data set [31] can be described thus: Oral bioavailability in dog. Format: ADME, organism-based, Canis lupus familiaris. The conditions noted are these: in vivo.

Turning to `COc1cc(Cn2cc3c(c2)-c2oncc2CC3)cc(OC)c1`, the figures for the Activity (in data set [1]; with Mus musculus; in data set [18]) were 35 - 70%, “Non-Toxic” and 35 - 70%, respectively. Moreover, the pIC50 in [2] is 7.15; in [3] it was 6.51; in [5] it was 6.49; in [6] it was 7.22; in [8], 6.64; in data set [11], 6.57. For the same molecule, the pIC50 in data set [16] is 6.48; in [19], 6.51. For the same molecule, the inhibition in vivo at 5 mg/kg in data set [4] stood at 51%. In addition, the IC50 at 72 h in [7] and in data set [9] was over 100000 nM throughout. The inhibition entry in the data set with MP8 [10] and in the data set on STO [17] was “Active” each time. In addition, the outcome in the data set with STO [12], in the data set on MP8 [13], in the data set on STO [14] and in the data set with MP8 [15] was Active.

In the case of `CCC1=C[C@@H]2CN(C1)Cc1c([nH]c3ccccc13)[C@@](C(=O)OC)(c1cc3c(cc1OC)N(C)[C@H]1[C@@](O)(C(=O)OC)[C@H](OC(C)=O)[C@]4(CC)C=CCN5CC[C@]31[C@@H]54)C2` [VINORELBINE], the Activity in [1] and in [18] was 35 - 70% in each case. The result in the data set with MP8 [20] and with STO [23] was Active. Further, the inhibition entry in the data set with STO [21] and in the data set on MP8 [22] was “Active” each time.

With `CC(=O)O[C@H]1C(=O)[C@@]2(C)[C@H]([C@H](OC(=O)c3ccccc3)[C@]3(O)C[C@H](OC(=O)[C@H](O)[C@@H](NC(=O)c4ccccc4)c4ccccc4)C(C)=C1C3(C)C)[C@]1(OC(C)=O)CO[C@@H]1C[C@@H]2O` [PACLITAXEL], the Activity in data set [1] and in data set [18] was 35 - 70% each time. In addition, the outcome in the data set with MP8 [20] and in the data set with STO [23] was Active.

With `COc1cc([C@H]2CN=C(c3ccc4c(ccn4C)c3)O2)cc(OC)c1OC`, the bioavailability in data set [24], in data set [27], in data set [30] and in data set [31] was 6.5 to 18.6% throughout. The same molecule gave a pKi in data set [25] of 6.19. In [26], the Time came to 28 days. Further, the Activity in [28] turned out to be 206%. This molecule had an MTD in data set [29] of 100 mg/kg/day.

These data come from ChEMBL document CHEMBL3875171, “[1,2]Oxazolo[5,4-e]isoindoles as promising tubulin polymerization inhibitors” (Eur J Med Chem, 2016).
